{"source": "ChEMBL document CHEMBL1795311", "about": "“Synthesis, antiproliferative activity, and mechanism of action of a series of 2-{[(2E)-3-phenylprop-2-enoyl]amino}benzamides” (Eur J Med Chem, 2011)", "type_in_all_cases": "functional", "key": {"[1]": {"tested_on": "LOX IMVI", "assay": "Growth inhibition of human LOXIMVI cells after 48 hrs by SRB assay", "procedure,_shortened": "(§1)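 NCI DTP panel cells grown in RPMI 1640 with 5% FBS and 2 mM L-glutamine, preincubated 24 h, then given five concentrations (10-fold or ½-log dilutions from DMSO stock) for 48 h at 37 °C. Cells fixed with TCA, stained with SRB, absorbance read at 515 nm, with time-zero plates as reference.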"}, "[2]": {"tested_on": "M14", "assay": "Growth inhibition of human M14 cells after 48 hrs by SRB assay", "details": "M14, 48 h", "procedure,_shortened": "as §1"}, "[3]": {"tested_on": "MDA-MB-435", "assay": "Growth inhibition of human MDA-MB-435 cells after 48 hrs by SRB assay", "details": "MDA-MB-435, 48 h", "procedure,_shortened": "as §1"}, "[4]": {"tested_on": "SK-MEL-2", "assay": "Growth inhibition of human SK-MEL-2 cells after 48 hrs by SRB assay", "details": "SK-MEL-2, 48 h", "procedure,_shortened": "(§2)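 Run by the NCI Developmental Therapeutics Program: cells in RPMI 1640 with 5% FBS and 2 mM L-glutamine, plated at 5000–40,000 cells/well and grown 24 h before dosing. Drug (DMSO stock) given at five concentrations for 48 h at 37 °C, 5% CO2. Adherent cells fixed with cold TCA, stained with 0.4% SRB and read at 515 nm. GI50, TGI and LC50 taken from the time-zero, control and treated absorbances.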"}, "[5]": {"tested_on": "SK-MEL-5", "assay": "Growth inhibition of human SK-MEL-5 cells after 48 hrs by SRB assay", "details": "SK-MEL-5, 48 h", "procedure,_shortened": "as §2"}, "[6]": {"tested_on": "UACC-257", "assay": "Growth inhibition of human UACC257 cells after 48 hrs by SRB assay", "details": "UACC-257, 48 h", "procedure,_shortened": "as §2"}, "[7]": {"tested_on": "UACC-62", "assay": "Growth inhibition of human UACC62 cells after 48 hrs by SRB assay", "details": "UACC-62, 48 h", "procedure,_shortened": "as §2"}, "[8]": {"tested_on": "IGROV-1", "assay": "Growth inhibition of human IGROV1 cells after 48 hrs by SRB assay", "details": "IGROV-1, 48 h", "procedure,_shortened": "as §1"}, "[9]": {"tested_on": "OVCAR-3", "assay": "Growth inhibition of human OVCAR3 cells after 48 hrs by SRB assay", "details": "OVCAR-3, 48 h", "procedure,_shortened": "as §1"}, "[10]": {"tested_on": "OVCAR-4", "assay": "Growth inhibition of human OVCAR4 cells after 48 hrs by SRB assay", "details": "OVCAR-4, 48 h", "procedure,_shortened": "as §1"}, "[11]": {"tested_on": "OVCAR-5", "assay": "Growth inhibition of human OVCAR5 cells after 48 hrs by SRB assay", "details": "OVCAR-5, 48 h", "procedure,_shortened": "as §1"}, "[12]": {"tested_on": "NCI/ADR-RES", "assay": "Growth inhibition of human NCI/ADR-RES cells after 48 hrs by SRB assay", "procedure,_shortened": "as §1"}, "[13]": {"tested_on": "SK-OV-3", "assay": "Growth inhibition of human SKOV3 cells after 48 hrs by SRB assay", "details": "SK-OV-3, 48 h", "procedure,_shortened": "as §2"}, "[14]": {"tested_on": "786-0", "assay": "Growth inhibition of human 786-0 cells after 48 hrs by SRB assay", "details": "786-0, 48 h", "procedure,_shortened": "as §1"}, "[15]": {"tested_on": "A498", "assay": "Growth inhibition of human A498 cells after 48 hrs by SRB assay", "details": "A498, 48 h", "procedure,_shortened": "as §1"}, "[16]": {"tested_on": "ACHN", "assay": "Growth inhibition of human ACHN cells after 48 hrs by SRB assay", "procedure,_shortened": "as §1"}, "[17]": {"tested_on": "CAKI-1", "assay": "Growth inhibition of human Caki1 cells after 48 hrs by SRB assay", "details": "CAKI-1, 48 h", "procedure,_shortened": "as §1"}, "[18]": {"tested_on": "RXF 393", "assay": "Growth inhibition of human RXF393 cells after 48 hrs by SRB assay", "details": "RXF 393, 48 h", "procedure,_shortened": "as §1"}, "[19]": {"tested_on": "SN12C", "assay": "Growth inhibition of human SN12C cells after 48 hrs by SRB assay", "procedure,_shortened": "as §2"}, "[20]": {"tested_on": "TK-10", "assay": "Growth inhibition of human TK10 cells after 48 hrs by SRB assay", "details": "TK-10, 48 h", "procedure,_shortened": "as §2"}, "[21]": {"tested_on": "UO-31", "assay": "Growth inhibition of human UO31 cells after 48 hrs by SRB assay", "details": "UO-31, 48 h", "procedure,_shortened": "as §2"}, "[22]": {"tested_on": "PC-3", "assay": "Growth inhibition of human PC3 cells after 48 hrs by SRB assay", "details": "PC-3, 48 h", "procedure,_shortened": "as §1"}, "[23]": {"tested_on": "DU-145", "assay": "Growth inhibition of human DU145 cells after 48 hrs by SRB assay", "details": "DU-145, 48 h", "procedure,_shortened": "as §1"}, "[24]": {"tested_on": "MCF7", "assay": "Growth inhibition of human MCF7 cells after 48 hrs by SRB assay", "details": "MCF7, 48 h", "procedure,_shortened": "as §1"}, "[25]": {"tested_on": "MDA-MB-231", "assay": "Growth inhibition of human MDA-MB-231 cells after 48 hrs by SRB assay", "details": "MDA-MB-231, 48 h", "procedure,_shortened": "as §1"}, "[26]": {"assay": "Growth inhibition of human Hs 578T cells after 48 hrs by SRB assay", "procedure,_shortened": "as §1"}, "[27]": {"tested_on": "BT-549", "assay": "Growth inhibition of human BT549 cells after 48 hrs by SRB assay", "details": "BT-549, 48 h", "procedure,_shortened": "as §1"}, "[28]": {"tested_on": "T47D", "assay": "Growth inhibition of human T47D cells after 48 hrs by SRB assay", "procedure,_shortened": "as §2"}, "[29]": {"tested_on": "MDA-MB-468", "assay": "Growth inhibition of human MDA-MB-468 cells after 48 hrs by SRB assay", "details": "MDA-MB-468, 48 h", "procedure,_shortened": "as §1"}}}
{"compound": "NC(=O)c1cc(I)ccc1NC(=O)/C=C/c1ccccc1Cl", "values": [{"measurement": "GI50", "setting": "[1]", "value": 4.21, "unit": "µM"}, {"measurement": "GI50", "setting": "[2]", "value": 698, "unit": "nM"}, {"measurement": "GI50", "setting": "[3]", "value": 234, "unit": "nM"}, {"measurement": "GI50", "setting": "[4]", "value": 678, "unit": "nM"}, {"measurement": "GI50", "setting": "[5]", "value": 367, "unit": "nM"}, {"measurement": "GI50", "setting": "[6]", "value": 38.7, "unit": "µM"}, {"measurement": "GI50", "setting": "[7]", "value": 388, "unit": "nM"}, {"measurement": "GI50", "setting": "[8]", "value": 352, "unit": "nM"}, {"measurement": "GI50", "setting": "[9]", "value": 294, "unit": "nM"}, {"measurement": "GI50", "setting": "[10]", "value": 2370, "unit": "nM"}, {"measurement": "GI50", "setting": "[11]", "value": 4.02, "unit": "µM"}, {"measurement": "GI50", "setting": "[12]", "value": 719, "unit": "nM"}, {"measurement": "GI50", "setting": "[13]", "value": 539, "unit": "nM"}, {"measurement": "GI50", "setting": "[14]", "value": 937, "unit": "nM"}, {"measurement": "GI50", "setting": "[15]", "value": 880, "unit": "nM"}, {"measurement": "GI50", "setting": "[16]", "value": 9.86, "unit": "µM"}, {"measurement": "GI50", "setting": "[17]", "value": 637, "unit": "nM"}, {"measurement": "GI50", "setting": "[18]", "value": 425, "unit": "nM"}, {"measurement": "GI50", "setting": "[19]", "value": 1550, "unit": "nM"}, {"measurement": "GI50", "setting": "[20]", "value": 26.7, "unit": "µM"}, {"measurement": "GI50", "setting": "[21]", "value": 1630, "unit": "nM"}, {"measurement": "GI50", "setting": "[22]", "value": 832, "unit": "nM"}, {"measurement": "GI50", "setting": "[23]", "value": 1280, "unit": "nM"}, {"measurement": "GI50", "setting": "[24]", "value": 401, "unit": "nM"}, {"measurement": "GI50", "setting": "[25]", "value": 1410, "unit": "nM"}, {"measurement": "GI50", "setting": "[26]", "value": 362, "unit": "nM"}, {"measurement": "GI50", "setting": "[27]", "value": 816, "unit": "nM"}, {"measurement": "GI50", "setting": "[28]", "value": 19.9, "unit": "µM"}, {"measurement": "GI50", "setting": "[29]", "value": 377, "unit": "nM"}]}
